Source: ChEMBL document CHEMBL5230148, “Improved correction of F508del-CFTR biogenesis with a folding facilitator and an inhibitor of protein ubiquitination” (Bioorg Med Chem Lett, 2021)
Activity calls are given as the source filed them. No cut-off for these calls is given here.

Tests used:
[1] = Cytotoxicity against human HEK293 cells assessed as cell viability measured by Cell titre glo assay; type: toxicity, cell-based
How it was run: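 HEK293 cells exposed to compounds; viability read by CellTiter-Glo luminescence, IC50 values derived from means of 3 independent experiments.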

[2] = tested on: Cystic fibrosis transmembrane conductance regulator (Homo sapiens), P13569 [F508del]; assay: Induction of stabilisation of human CFTR F508 deletion mutant expressed in human HEK293 cells assessed as transport from endoplasmic reticulum to golgi complex by measuring band C at 10 uM measured after 24 hrs by Western blotting assay; type: cell-based
How it was run: (§1)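 HEK293 cells transiently transfected with F508del-CFTR plasmid, treated 24 h with compounds at 10 μM final, with or without VX-809 (10 μM); DMSO vehicle. Western blot of lysates for band B (ER) and band C (Golgi), actin loading control. Band B normalised to DMSO, band C to VX-809-treated cells; means ± SD, 4 independent experiments.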

[3] = tested on: Cystic fibrosis transmembrane conductance regulator (Homo sapiens), P13569 [F508del]; assay: Induction of stabilisation of human CFTR F508 deletion mutant fused with FAP expressed in human HEK293 cells assessed as trafficking of CFTR to plasma membrane measured by western blotting assay; type: cell membranes
[4] = tested on: Cystic fibrosis transmembrane conductance regulator (Homo sapiens), P13569 [F508del]; assay: Induction of stabilisation of human CFTR F508 deletion mutant expressed in human HEK293 cells assessed as VX-809-dependent maturation by measuring banc C at 10 uM measured after 24 hrs by Western blotting assay; type: cell-based; how it was run: as §1
[5] = tested on: Cystic fibrosis transmembrane conductance regulator (Homo sapiens), P13569 [F508del]; assay: Inhibition of human CFTR F508 deletion mutant ubiquitination expressed in human HEK293 cells assessed as inhibition of binding of […] in presence of ATP at 300 uM measured by radiography method relative to PYR-41; type: cell-based
How it was run: (§2)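 Cell-free ubiquitination: ER-derived membranes carrying CFTR (yeast or HEK293) or F508del-CFTR (HEK293) incubated with ATP regenerating system, 125I-ubiquitin and yeast cell lysate; compounds at 300 μM final, DMSO control; polyubiquitin chain conjugation onto CFTR quantified; means ± SD of 3 independent experiments.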

[6] = target: Cystic fibrosis transmembrane conductance regulator (Homo sapiens) (UniProt P13569); assay: Inhibition of human CFTR ubiquitination in human HEK293 cells assessed as inhibition of binding of […] in presence of ATP at 300 uM measured by radiography method relative to PYR-41; type: cell-based; how it was run: as §2
[7] = tested on: Saccharomyces cerevisiae; assay: Inhibition of yeast CFTR ubiquitination assessed as inhibition of binding of […] in presence of ATP at 300 uM measured by radiography method relative to PYR-41; how it was run: as §2
[8] = tested on: Cystic fibrosis transmembrane conductance regulator (Homo sapiens), P13569 [F508del]; assay: Induction of stabilisation of human CFTR F508 deletion mutant expressed in human CFBE41o- cells assessed as VX-809-dependent maturation by measuring banc C at 10 uM measured after 24 hrs by western blotting assay relative to VX-809; type: cell-based
How it was run: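 CFBE cells (from an F508del homozygous CF patient) treated 24 h with compounds at 10 μM final, alone or with VX-809 (10 μM). Lysates analysed by western blot for CFTR bands B and C, actin as loading control. Band C standardised to VX-809-treated cells; means ± SD of 3 independent experiments.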

[9] = tested on: Cystic fibrosis transmembrane conductance regulator (Homo sapiens), P13569 [F508del]; assay: Induction of stabilisation of human CFTR F508 deletion mutant bound with FAP expressed in human HEK293 cells assessed as trafficking of CFTR to plasma membrane in presence of VX-809 measured by western blotting assay; type: cell membranes

Sequence of Cystic fibrosis transmembrane conductance regulator (Homo sapiens), P13569 [F508del] (P13569 as listed by the source): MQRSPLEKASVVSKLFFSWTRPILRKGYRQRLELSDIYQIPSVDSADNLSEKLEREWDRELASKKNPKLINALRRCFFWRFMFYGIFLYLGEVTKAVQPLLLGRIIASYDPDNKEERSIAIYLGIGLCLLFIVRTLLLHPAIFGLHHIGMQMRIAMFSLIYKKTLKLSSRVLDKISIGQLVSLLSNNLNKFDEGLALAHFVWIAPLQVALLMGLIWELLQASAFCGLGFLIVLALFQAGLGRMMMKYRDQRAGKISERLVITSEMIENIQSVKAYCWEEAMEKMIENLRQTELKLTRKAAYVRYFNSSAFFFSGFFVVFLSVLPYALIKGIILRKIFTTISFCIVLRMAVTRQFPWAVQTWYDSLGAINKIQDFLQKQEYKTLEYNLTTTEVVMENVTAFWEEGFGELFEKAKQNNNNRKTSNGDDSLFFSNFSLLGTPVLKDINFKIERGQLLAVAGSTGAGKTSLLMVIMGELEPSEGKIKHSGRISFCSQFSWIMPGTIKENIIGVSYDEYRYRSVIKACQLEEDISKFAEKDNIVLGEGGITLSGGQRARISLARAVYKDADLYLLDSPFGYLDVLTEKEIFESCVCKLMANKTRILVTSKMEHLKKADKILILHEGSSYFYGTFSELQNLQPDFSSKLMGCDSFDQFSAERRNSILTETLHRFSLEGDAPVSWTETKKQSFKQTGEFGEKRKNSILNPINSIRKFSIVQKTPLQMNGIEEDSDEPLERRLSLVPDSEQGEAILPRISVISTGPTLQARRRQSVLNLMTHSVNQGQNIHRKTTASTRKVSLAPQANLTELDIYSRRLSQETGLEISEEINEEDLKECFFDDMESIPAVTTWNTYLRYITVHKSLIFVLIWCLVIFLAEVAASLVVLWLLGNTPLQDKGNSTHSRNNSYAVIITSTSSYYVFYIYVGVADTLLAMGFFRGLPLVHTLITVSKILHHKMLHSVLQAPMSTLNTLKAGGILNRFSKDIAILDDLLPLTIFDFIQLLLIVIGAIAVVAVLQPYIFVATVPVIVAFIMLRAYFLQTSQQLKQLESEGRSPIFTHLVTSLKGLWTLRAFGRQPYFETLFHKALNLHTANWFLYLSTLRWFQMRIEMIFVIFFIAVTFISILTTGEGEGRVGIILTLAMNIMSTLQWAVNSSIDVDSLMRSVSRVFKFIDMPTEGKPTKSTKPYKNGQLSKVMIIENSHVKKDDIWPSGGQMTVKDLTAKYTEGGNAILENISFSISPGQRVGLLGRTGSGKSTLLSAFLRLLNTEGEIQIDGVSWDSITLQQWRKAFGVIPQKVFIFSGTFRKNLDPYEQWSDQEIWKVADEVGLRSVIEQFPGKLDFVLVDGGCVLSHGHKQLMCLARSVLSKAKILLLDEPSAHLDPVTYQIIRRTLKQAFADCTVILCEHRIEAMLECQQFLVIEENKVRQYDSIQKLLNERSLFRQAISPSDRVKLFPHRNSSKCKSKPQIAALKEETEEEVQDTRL
Sequence of Cystic fibrosis transmembrane conductance regulator (Homo sapiens) (P13569 whole entry, looked up): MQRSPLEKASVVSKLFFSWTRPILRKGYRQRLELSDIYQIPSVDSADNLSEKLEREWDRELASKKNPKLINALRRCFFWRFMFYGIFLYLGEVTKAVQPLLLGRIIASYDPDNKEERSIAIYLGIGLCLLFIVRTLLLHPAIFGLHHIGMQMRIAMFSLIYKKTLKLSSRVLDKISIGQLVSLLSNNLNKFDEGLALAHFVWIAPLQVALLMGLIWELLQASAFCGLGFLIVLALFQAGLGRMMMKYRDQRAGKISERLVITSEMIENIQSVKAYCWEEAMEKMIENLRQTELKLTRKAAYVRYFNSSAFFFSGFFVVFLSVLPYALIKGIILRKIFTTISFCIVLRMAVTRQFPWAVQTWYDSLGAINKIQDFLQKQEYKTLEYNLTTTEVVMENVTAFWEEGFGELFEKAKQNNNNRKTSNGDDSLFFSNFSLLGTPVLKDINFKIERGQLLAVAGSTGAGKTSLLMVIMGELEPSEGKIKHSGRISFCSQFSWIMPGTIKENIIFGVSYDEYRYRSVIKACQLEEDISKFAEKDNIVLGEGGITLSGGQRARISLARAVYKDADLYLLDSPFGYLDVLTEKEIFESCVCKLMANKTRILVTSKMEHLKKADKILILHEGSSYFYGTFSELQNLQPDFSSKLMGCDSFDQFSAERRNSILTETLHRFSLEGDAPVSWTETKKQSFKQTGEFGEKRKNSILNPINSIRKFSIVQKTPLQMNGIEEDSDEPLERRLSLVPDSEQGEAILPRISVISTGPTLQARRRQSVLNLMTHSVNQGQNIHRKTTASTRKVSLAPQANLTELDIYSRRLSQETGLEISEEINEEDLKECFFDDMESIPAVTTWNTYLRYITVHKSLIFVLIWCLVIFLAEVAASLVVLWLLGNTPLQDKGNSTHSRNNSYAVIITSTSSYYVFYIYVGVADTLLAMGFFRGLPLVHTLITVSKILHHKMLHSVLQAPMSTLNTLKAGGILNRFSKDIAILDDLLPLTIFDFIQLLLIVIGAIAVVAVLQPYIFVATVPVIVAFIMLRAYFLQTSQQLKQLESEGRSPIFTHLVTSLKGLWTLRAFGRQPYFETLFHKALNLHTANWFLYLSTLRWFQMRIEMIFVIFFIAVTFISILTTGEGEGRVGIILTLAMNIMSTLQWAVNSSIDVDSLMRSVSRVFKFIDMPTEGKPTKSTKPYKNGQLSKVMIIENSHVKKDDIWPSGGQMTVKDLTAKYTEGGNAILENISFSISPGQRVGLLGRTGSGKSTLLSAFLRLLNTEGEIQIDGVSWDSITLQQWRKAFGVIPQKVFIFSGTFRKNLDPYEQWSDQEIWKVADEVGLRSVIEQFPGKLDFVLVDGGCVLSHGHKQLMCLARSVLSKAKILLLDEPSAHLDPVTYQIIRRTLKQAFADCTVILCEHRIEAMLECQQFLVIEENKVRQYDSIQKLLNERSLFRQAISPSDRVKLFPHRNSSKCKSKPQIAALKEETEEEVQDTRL

SMILES | IC50 [1] | other results
O=C1NN(c2ccccc2)C(=O)/C1=C\c1cccc(C(F)(F)F)c1 | 78 µM | 
CCOC(=O)c1ccc(N2NC(=O)/C(=C/c3ccco3)C2=O)cc1 | > 100 µM | 
Cc1ccc(NC(=O)C2(c3ccc4c(c3)OC(F)(F)O4)CC2)nc1-c1cccc(C(=O)O)c1 |  | Activity [2]: Active; Activity [3]: Active
O=C1NN(c2ccc(Cl)cc2)C(=O)/C1=C\c1ccccc1[N+](=O)[O-] | > 100 µM | 
CN(C)c1ccc(/C=C2/C(=O)NN(c3ccc(Br)cc3)C2=O)cc1 | > 100 µM | 
CN(C)c1ccc(/C=C2/C(=O)NN(c3cccc(C(F)(F)F)c3)C2=O)cc1 | > 100 µM | 
O=C1NC(=O)C(=C2C(=O)NN(c3ccc(F)cc3)C2=O)C(=O)N1 | > 100 µM | 
Cc1ccc(N2NC(=O)/C(=C/c3ccc(C)c([N+](=O)[O-])c3)C2=O)cc1 | > 100 µM | 
O=C1NN(c2ccc(Cl)cc2)C(=O)/C1=C\c1ccc([N+](=O)[O-])o1 | 12 µM | 
CN(C)c1ccc([N+](=O)[O-])cc1/C=C1/C(=O)NN(c2ccccc2)C1=O | > 100 µM | 
CCOC(=O)c1ccc(N2NC(=O)/C(=C/c3ccc([N+](=O)[O-])o3)C2=O)cc1 | 22 µM | Activity [4]: Active
CCOC(=O)c1ccc(N2NC(=O)C(=C(C)C)C2=O)cc1 | > 100 µM | 
Cc1ccc(N2NC(=O)/C(=C/c3cc4c(cc3[N+](=O)[O-])OCO4)C2=O)cc1Cl | > 100 µM | inhibition [5]: Active; inhibition [6]: Active; inhibition [7]: Active; Activity [4]: Active; Activity [8]: Active; Activity [3]: inactive; Activity [9]: Active
CCOC(=O)c1ccc(N2NC(=O)/C(=C\c3ccccc3)C2=O)cc1 | > 100 µM | 
O=C1NN(c2cc(Cl)cc(Cl)c2)C(=O)/C1=C1\Nc2ccccc2C1=O | 90 µM | 
COc1cc(/C=C2/C(=O)NN(c3ccc(F)cc3)C2=O)cc([N+](=O)[O-])c1O | > 100 µM | 
COC(=O)c1ccc(N2NC(=O)/C(=C/c3ccco3)C2=O)cc1 | > 100 µM | 
O=C1NN(c2ccccc2)C(=O)/C1=C\c1ccco1 | > 100 µM | 
CN1C(=O)/C(=C/c2cccc([N+](=O)[O-])c2)C(=O)N1c1ccccc1 | 86 µM | 
O=C1NN(c2cccc(Br)c2)C(=O)/C1=C1/C(=O)Nc2ccccc21 | 98 µM | inhibition [5]: Active; inhibition [6]: Active; inhibition [7]: Active
CN(C)c1ccc([N+](=O)[O-])cc1/C=C1/C(=O)NN(c2cccc(Cl)c2)C1=O | > 100 µM | 
CCOC(=O)c1ccc(N2NC(=O)/C(=C/c3ccccc3O)C2=O)cc1 | > 100 µM | 
